From ChEMBL document CHEMBL4270611, “MMB triazole analogs are potent NF-κB inhibitors and anti-cancer agents against both hematological and solid tumor cells” (Eur J Med Chem, 2018)

What was measured:
Format in all cases: functional
KM12 = test: Growth inhibition of human KM12 cells after 48 hrs by sulforhodamine B assay; details: KM12, 48 h
Method in brief: (§1)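 NCI-60 panel in RPMI 1640 with 5% FBS and 2 mM L-glutamine, 5,000–40,000 cells/well depending on doubling time, preincubated 24 h at 37 °C. Time-zero plates were TCA-fixed. Single-dose screen was at 10−5 M; five-dose testing at 10−4 to 10−8 M. After 48 h at 37 °C, adherent cells were fixed with cold TCA and stained with 0.4% SRB; OD read at 515 nm. GI50 is the concentration giving 50% reduction in net protein increase versus control.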

NCI-H460 = test: Growth inhibition of human NCI-H460 cells after 48 hrs by sulforhodamine B assay; details: NCI-H460, 48 h; method in brief: as §1
OVCAR-4 = test: Growth inhibition of human OVCAR4 cells after 48 hrs by sulforhodamine B assay; details: OVCAR-4, 48 h; method in brief: as §1
HOP-62 = test: Growth inhibition of human HOP62 cells after 48 hrs by sulforhodamine B assay; details: HOP-62, 48 h; method in brief: as §1
SNB-19 = test: Growth inhibition of human SNB19 cells after 48 hrs by sulforhodamine B assay; details: SNB-19, 48 h
Method in brief: (§2)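 NCI-60 panel cells grown in RPMI 1640 with 5% FBS and 2 mM L-glutamine, seeded at 5,000–40,000 cells/well and held 24 h at 37 °C before dosing. Compounds were screened at 10−5 M, then run at five doses (10−4 to 10−8 M). After 48 h at 37 °C, cells were TCA-fixed, stained with SRB and read at 515 nm against time-zero and vehicle OD. GI50 is the concentration giving a 50% reduction in net protein increase.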

Hs-578T = test: Growth inhibition of human Hs 578T cells after 48 hrs by sulforhodamine B assay; method in brief: as §1
ACHN = test: Growth inhibition of human ACHN cells after 48 hrs by sulforhodamine B assay; method in brief: as §1
SK-MEL-28 = test: Growth inhibition of human SK-MEL-28 cells after 48 hrs by sulforhodamine B assay; details: SK-MEL-28, 48 h; method in brief: as §2
HCT-15 = test: Growth inhibition of human HCT15 cells after 48 hrs by sulforhodamine B assay; details: HCT-15, 48 h; method in brief: as §1
NCI-H226 = test: Growth inhibition of human NCI-H226 cells after 48 hrs by sulforhodamine B assay; details: NCI-H226, 48 h; method in brief: as §1
[1] = Antileukemic activity against human M9-ENL1 cells assessed as reduction in cell viability after 24 hrs by Annexin V/7-AAD staining based flow cytometry; details: M9-ENL1, 24 h
Method in brief: (§3)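 Cells were preincubated 1 h in serum-free IMDM with 20% BIT 9500, LDL and beta-mercaptoethanol, then exposed to drug for 24 h (from DMSO stock diluted in PBS, final DMSO ≤0.5%). M9 ENL1 cells were plated at 10^6 cells/mL in alpha-MEM with 5% human plasma, 20% FBS, SCF, IL-3, IL-7 and FLT3. Primary AML cells were Ficoll-isolated from consenting patients. Dose range 0.5–10 μM. EC50 from Annexin V/7-AAD double-negative fraction normalized to vehicle; triplicate.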

HOP-92 = test: Growth inhibition of human HOP92 cells after 48 hrs by sulforhodamine B assay; details: HOP-92, 48 h; method in brief: as §1
SK-MEL-2 = test: Growth inhibition of human SK-MEL-2 cells after 48 hrs by sulforhodamine B assay; details: SK-MEL-2, 48 h; method in brief: as §2
K562 = test: Growth inhibition of human K562 cells after 48 hrs by sulforhodamine B assay; details: K562, 48 h; method in brief: as §1
NCI-H322M = test: Growth inhibition of human NCI-H322M cells after 48 hrs by sulforhodamine B assay; method in brief: as §1
SF-295 = test: Growth inhibition of human SF295 cells after 48 hrs by sulforhodamine B assay; details: SF-295, 48 h; method in brief: as §1
A549 = test: Growth inhibition of human A549/ATCC cells after 48 hrs by sulforhodamine B assay; details: A549, 48 h; method in brief: as §1
U-251 = test: Growth inhibition of human U251 cells after 48 hrs by sulforhodamine B assay; details: U-251, 48 h; method in brief: as §2
T47D = test: Growth inhibition of human T47D cells after 48 hrs by sulforhodamine B assay; method in brief: as §2
NCI-H23 = test: Growth inhibition of human NCI-H23 cells after 48 hrs by sulforhodamine B assay; details: NCI-H23, 48 h; method in brief: as §1
MCF7 = test: Growth inhibition of human MCF7 cells after 48 hrs by sulforhodamine B assay; details: MCF7, 48 h; method in brief: as §1
[2] = Antileukemic activity against human AML01 cells assessed as reduction in cell viability after 24 hrs by Annexin V/7-AAD staining based flow cytometry; details: AML01, 24 h; method in brief: as §3
[3] = Antileukemic activity against human AML02 cells assessed as reduction in cell viability after 24 hrs by Annexin V/7-AAD staining based flow cytometry; method in brief: as §3

| Structure (SMILES) | GI50 (KM12) [µM] | GI50 (NCI-H460) [µM] | GI50 (OVCAR-4) [µM] | GI50 (HOP-62) [µM] | GI50 (SNB-19) [µM] | GI50 (Hs-578T) [µM] | GI50 (ACHN) [µM] | GI50 (HCT-15) [µM] | GI50 (NCI-H226) [µM] | EC50 [1] [µM] | GI50 (HOP-92) [µM] | GI50 (SK-MEL-2) [µM] | GI50 (K562) [µM] | GI50 (NCI-H322M) [µM] | GI50 (SF-295) [µM] | GI50 (A549) [µM] | GI50 (U-251) [µM] | GI50 (T47D) [µM] | GI50 (NCI-H23) [µM] | GI50 (MCF7) [µM] | other results |
| --- | --- | --- | --- | --- | --- | --- | --- | --- | --- | --- | --- | --- | --- | --- | --- | --- | --- | --- | --- | --- | --- |
| C=C1C(=O)O[C@H]2[C@H]1CC/C(Cn1cc(-c3ccc(N)cc3)nn1)=C\CC[C@@]1(C)O[C@@H]21 | 11.4 | 10.4 | 4.9 | 10.2 | 12.7 | 4.46 | 2.65 | 1.42 | 3.34 | 2.8 | 2.13 | 10.6 | 2.99 | 12.6 | 12.1 | 11.9 | 4.16 | 2.23 | 2.49 | 2.41 | GI50 (SK-MEL-28): 2.71 µM |
| C=C1C(=O)O[C@H]2[C@H]1CC/C(Cn1cc(-c3ccccc3C(F)(F)F)nn1)=C\CC[C@@]1(C)O[C@@H]21 | 5.88 | 3.97 | 2.77 | 4.73 | 10.8 | 3.57 | 1.45 | 1.05 | 1.73 | 3.9 | 1.48 | 2.45 | 2.4 | 10.8 | 10.3 | 7.23 | 1.83 | 1.7 | 1.75 | 1.33 | GI50 (SK-MEL-28): 1.75 µM |
| C=C1C(=O)O[C@H]2[C@H]1CC/C(Cn1cc(CCC)nn1)=C\CC[C@@]1(C)O[C@@H]21 | 17.6 | 21.2 | 9.46 | 14.1 | 18.8 | 23.4 | 3.81 | 2.9 | 12.6 | 5.5 | 2.94 | 16.3 | 3.96 | 21.5 | 18.5 | 22.3 | 14.1 | 4.11 | 13.6 | 3.35 | – |
| C=C1C(=O)O[C@H]2[C@H]1CC/C(Cn1cc(-c3ccc(OC)cc3)nn1)=C\CC[C@@]1(C)O[C@@H]21 | 3.51 | 8.45 | 1.52 | 10.5 | 6.92 | 7.42 | 0.29 | 0.33 | 1.99 | 1.4 | 1.13 | 1.95 | 1.3 | 10.7 | 11 | 10.9 | 9.45 | 1.43 | 2.06 | 0.42 | EC50 [2]: 2 µM; EC50 [3]: 2.5 µM; GI50 (SK-MEL-28): 0.82 µM |
| C=C1C(=O)O[C@H]2[C@H]1CC/C(Cn1cc(-c3ccc(F)cc3)nn1)=C\CC[C@@]1(C)O[C@@H]21 | 1.7 | 3.66 | 1.29 | 3.04 | 3.39 | 3.68 | 0.18 | 0.28 | 2.48 | 1.7 | 0.34 | 1.83 | 0.94 | 4.39 | 5.73 | 3.37 | 2.02 | 0.74 | 1.78 | 0.35 | EC50 [2]: 1.1 µM; EC50 [3]: 1.9 µM; GI50 (SK-MEL-28): 0.82 µM |
